Among the data in ChEMBL document CHEMBL1129557, “Aryl phosphoramidate derivatives of d4T have improved anti-HIV efficacy in tissue culture and may act by the generation of a novel intracellular metabolite” (J Med Chem, 1996) are EC50 and CC50 values, retold here.

The subject of test [1] is MT4. The test can be described thus: Activity against HIV-2 in MT-4 cells (in vitro). Format: functional, cell-based. The note with it: Homo sapiens. In short, it runs like this:
(§1)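 MT-4 cells at 5 × 10⁵/mL infected with HIV-1 (IIIB) or HIV-2 (ROD) at about 100 CCID50/mL and exposed to compound dilutions. After 5 days, viable cells counted by trypan blue staining. EC₅₀ is the concentration protecting cells against viral cytopathogenicity by 50%. Mean of two to four independent experiments.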

In test [2] the test system is CEM-TK(-) (Homo sapiens). The test can be described thus: Activity against HIV-1 in CEM/TK cells (in vitro).
In test [3] the test system is CCRF-CEM. The experiment in a line: Cytotoxic concentration against CEM cells (in vitro). Type of test: functional. As to conditions: Homo sapiens. In short, it runs like this:
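Mock-infected CEM cultures exposed to compound dilutions alongside the antiviral assay and scored at day 4. CC₅₀ is the concentration reducing cell number by 50%.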

Test [4] relates to CCRF-CEM. The test can be described thus: Activity against HIV-2 in CEM cells (in vitro). Format: functional, cell-based. As to conditions: Homo sapiens. In short, it runs like this: (§2)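 Cells at 5 × 10⁵/mL infected with HIV-1 (IIIB) or HIV-2 (ROD) at about 100 CCID50/mL, then mixed with dilutions of test compound. After 4 days, giant cell formation scored microscopically. EC₅₀ is the concentration cutting giant cells by 50%. Mean of two to four independent experiments.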

In test [5] the test system is CCRF-CEM. The experiment in a line: Activity against HIV-1 in CEM cells (in vitro). Format: functional, cell-based. As to conditions: Homo sapiens. The procedure, abridged: as §2
Test [6] has as its system MT4. The test can be described thus: Cytotoxic concentration against MT-4 cells (in vitro). As to conditions: Homo sapiens. Type of test: functional. The procedure, abridged:
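Mock-infected MT-4 cultures (5 × 10⁵ cells/mL) exposed to compound dilutions for 5 days. Viable cells counted by trypan blue. CC₅₀ is the concentration reducing viable cell number by 50%.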

Test [7] concerns MT4. The test can be described thus: Activity against HIV-1 in MT-4 cells (in vitro). Format: functional, cell-based. The note with it: Homo sapiens. The procedure, abridged:
as §1

Test [8] deals with CCRF-CEM. The test can be described thus: Compound was tested for activity against HIV-2 in CEM cells. Format: functional, cell-based. As to conditions: Homo sapiens. The procedure, abridged: as §2

The structures appear in SMILES notation.

One may read the EC50 as the concentration that produces a half-maximal response. Read a high EC50 as weaker potency. As a reminder, the CC50 is the concentration giving 50% cytotoxicity. Read a high CC50 as lower toxicity to the cells. With `COC(=O)C(C)NP(=O)(OC[C@@H]1C=C[C@H](n2cc(C)c(=O)[nH]c2=O)O1)Oc1ccccc1` (stereo partly drawn), the EC50 in test [1] came out at 0.067 µM; in test [2], 0.075 µM; in test [4] it was 0.2 µM; in test [5], 0.182 µM; in test [7] it was 0.0665 µM. Further, the results for the CC50 in test [3] and in test [6] were 100 µM and greater than 100 µM, respectively.
Turning to `COC(=O)C(C)NP(=O)(OCC1C=CC(n2cc(C)c(=O)[nH]c2=O)O1)Oc1cc(Cl)cc(Cl)c1` (stereo not drawn), the EC50 in test [1] came out at 0.12 µM; in test [2] it was 0.11 µM; in test [4], 0.15 µM; in test [5], 0.11 µM; in test [7], 0.037 µM. Also, the CC50 in test [3] worked out at 26.9 µM; in test [6] it was 10.5 µM.
Turning to `COC(=O)C(NP(=O)(OCC1C=CC(n2cc(C)c(=O)[nH]c2=O)O1)Oc1ccccc1)C(C)C` (stereo not drawn), the EC50 in test [1] came out at 11.2 µM; in test [2], 4 µM; in test [4], 12.5 µM; in test [5], 12.5 µM; in test [7], 3.58 µM. Besides, the CC50 in test [3] and in test [6] was greater than 250 µM each time.
For the compound `COC(=O)C(C)NP(=O)(OC[C@@H]1C=C[C@H](n2cc(C)c(=O)[nH]c2=O)O1)Oc1cccc(C(F)(F)F)c1` (stereo partly drawn), the EC50 in test [1] amounted to 0.11 µM; in test [2] it was 0.11 µM; in test [4], 0.15 µM; in test [5] it was 0.15 µM; in test [7] it was 0.046 µM. Besides, the CC50 in test [3] was determined as 29.8 µM; in test [6] it was 9.75 µM.
For `COC(=O)C(C)NP(=O)(OCC1C=CC(n2cc(C)c(=O)[nH]c2=O)O1)Oc1ccc(Br)cc1Br` (stereo not drawn), the EC50 in test [2] is 0.025 µM; in test [4], 0.055 µM; in test [5], 0.04 µM. For the same compound, the half-maximal cytotoxic concentration (CC50) in test [3] was determined as 16 µM.
`COC(=O)CNP(=O)(OCC1C=CC(n2cc(C)c(=O)[nH]c2=O)O1)Oc1ccccc1` (stereo not drawn): the EC50 in test [1] was 6.71 µM; in test [2], 7 µM; in test [4], 6 µM; in test [5], 6 µM; in test [7], 1.34 µM. The CC50 in test [3] and in test [6] was greater than 250 µM throughout.
Turning to `COC(=O)C(CC(C)C)NP(=O)(OCC1C=CC(n2cc(C)c(=O)[nH]c2=O)O1)Oc1ccccc1` (stereo not drawn), the EC50 in test [1] turned out to be 0.47 µM; in test [2], 0.4 µM; in test [5], 1.1 µM; in test [8], 2.23 µM; in test [7], 0.2 µM. The CC50 in test [3] is greater than 250 µM; in test [6], 61.5 µM.
For the compound `COC(=O)C(Cc1ccccc1)NP(=O)(OCC1C=CC(n2cc(C)c(=O)[nH]c2=O)O1)Oc1ccccc1` (stereo not drawn), the EC50 is 0.38 µM in test [1]; 0.33 µM in test [2]; 1.35 µM in test [4]; 0.8 µM in test [5]; 0.19 µM in test [7]. The CC50 is 216 µM in test [3] and 34.1 µM in test [6].
As for `COC(=O)C(CCSC)NP(=O)(OCC1C=CC(n2cc(C)c(=O)[nH]c2=O)O1)Oc1ccccc1` (stereo not drawn), the EC50 in test [1] amounted to 0.38 µM; in test [2] it was 0.33 µM; in test [4], 0.8 µM; in test [5] it was 0.6 µM; in test [7], 0.23 µM. In addition, the CC50 is greater than 250 µM in test [3] and 22 µM in test [6].
In the case of `COC(=O)C(C)NP(=O)(OCC1C=CC(n2cc(C)c(=O)[nH]c2=O)O1)Oc1c(F)c(F)c(F)c(F)c1F` (stereo not drawn), the 50% effective concentration (EC50) in test [1] amounted to 4.07 µM; in test [2] it was 8.5 µM; in test [4], 3.7 µM; in test [5], 2.5 µM; in test [7], 1.72 µM. Also, the CC50 worked out at 115 µM in test [3] and 82.2 µM in test [6].
For `COC(=O)C(C)NP(=O)(OC)OCC1C=CC(n2cc(C)c(=O)[nH]c2=O)O1` (stereo not drawn), the EC50 in test [1] is 50.9 µM; in test [2], greater than 250 µM; in test [4], 50 µM; in test [5], 20 µM; in test [7] it was 25.4 µM. For the same compound, the CC50 in test [3] and in test [6] was greater than 250 µM throughout.
Regarding `CCOP(=O)(NC(C)C(=O)OC)OCC1C=CC(n2cc(C)c(=O)[nH]c2=O)O1` (stereo not drawn), the EC50 in test [1] was 62.5 µM; in test [2], 48 µM; in test [4] it was 240 µM; in test [5], 48 µM; in test [7], 28.5 µM. Moreover, the CC50 in test [3] and in test [6] was greater than 250 µM in each case.
`CCc1ccc(OP(=O)(NC(C)C(=O)OC)OCC2C=CC(n3cc(C)c(=O)[nH]c3=O)O2)cc1` (stereo not drawn): the EC50 in test [1] was 0.063 µM; in test [2], 0.06 µM; in test [4], 0.16 µM; in test [5] it was 0.07 µM; in test [7] it was 0.057 µM. The CC50 in test [3] was 60 µM; in test [6], greater than 100 µM.
On to `Cc1cn([C@H]2C=C[C@@H](CO)O2)c(=O)[nH]c1=O` [STAVUDINE], for which the EC50 amounted to 0.77 µM in test [1]; 33.3 µM in test [2]; 0.775 µM in test [4]; 0.8 µM in test [5]; 0.651 µM in test [7]. Besides, the CC50 in test [3] came out at 174 µM; in test [6], 19 µM.
`Cc1cn([C@H]2C[C@H](N=[N+]=[N-])[C@@H](CO)O2)c(=O)[nH]c1=O` [ZIDOVUDINE] came in with an EC50 in test [2] greater than 100 µM. Moreover, the CC50 in test [3] is greater than 500 µM; in test [6], 6 µM.
